Test results as given in ChEMBL document CHEMBL5338787, “Discovery of Novel Bruton's Tyrosine Kinase PROTACs with Enhanced Selectivity and Cellular Efficacy” (J Med Chem, 2023).
Activity calls are given as the source filed them. The calls are words filed in the database; no cut-off is given here.

How the values were obtained:
[1] = target: T1, Protein cereblon/Tyrosine-protein kinase BTK (Homo sapiens, UniProt Q06187+Q96SW2); test: PROTAC activity at BTK/CRBN protein protein interaction in human Ramos cell assessed as degradation of BTK incubated for 17 hrs measured by Western blot analysis relative to control; type: cell-based
Summary of the method: (§1)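 Ramos or JeKo-1 cells (2 × 10^6 per well) were exposed for 17 h to 3000–0.15 nM PROTAC in 3-fold steps. Cells were lysed and analysed by western blot, with BTK normalised to β-actin. DC50 and Dmax come from the dose-response; DC50 is the mean ± SD of two independent experiments.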
Target sequence in this assay (Q06187 2-659 limits assumed): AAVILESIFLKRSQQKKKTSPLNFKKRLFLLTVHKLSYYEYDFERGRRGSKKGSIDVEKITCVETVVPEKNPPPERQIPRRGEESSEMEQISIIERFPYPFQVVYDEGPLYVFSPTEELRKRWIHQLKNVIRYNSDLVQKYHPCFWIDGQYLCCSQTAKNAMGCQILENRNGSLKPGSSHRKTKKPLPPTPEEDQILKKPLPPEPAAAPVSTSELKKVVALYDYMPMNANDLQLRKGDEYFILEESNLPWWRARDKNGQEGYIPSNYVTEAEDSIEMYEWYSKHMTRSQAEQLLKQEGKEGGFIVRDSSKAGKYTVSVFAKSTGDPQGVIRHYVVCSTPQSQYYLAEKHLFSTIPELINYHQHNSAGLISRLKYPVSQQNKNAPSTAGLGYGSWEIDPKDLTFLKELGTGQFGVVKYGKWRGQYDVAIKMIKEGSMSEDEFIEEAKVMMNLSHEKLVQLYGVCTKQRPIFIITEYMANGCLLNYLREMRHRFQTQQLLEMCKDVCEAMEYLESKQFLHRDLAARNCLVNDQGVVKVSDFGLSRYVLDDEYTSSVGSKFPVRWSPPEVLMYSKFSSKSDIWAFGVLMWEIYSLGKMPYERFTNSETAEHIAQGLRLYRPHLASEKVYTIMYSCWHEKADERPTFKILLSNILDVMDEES
Target sequence in this assay (Q96SW2 whole entry partner): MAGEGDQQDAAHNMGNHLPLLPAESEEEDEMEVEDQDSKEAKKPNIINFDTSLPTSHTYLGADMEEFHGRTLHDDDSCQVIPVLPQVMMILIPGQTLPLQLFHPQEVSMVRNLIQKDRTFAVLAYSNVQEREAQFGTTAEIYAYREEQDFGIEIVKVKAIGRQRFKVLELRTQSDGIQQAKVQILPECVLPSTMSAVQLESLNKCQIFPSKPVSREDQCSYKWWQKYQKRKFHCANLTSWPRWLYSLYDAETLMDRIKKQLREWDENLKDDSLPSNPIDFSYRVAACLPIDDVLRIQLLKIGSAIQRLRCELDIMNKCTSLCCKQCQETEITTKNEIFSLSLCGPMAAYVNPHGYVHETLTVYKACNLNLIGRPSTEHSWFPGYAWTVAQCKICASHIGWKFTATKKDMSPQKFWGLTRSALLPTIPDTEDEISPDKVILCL

[2] = target: T1, Protein cereblon/Tyrosine-protein kinase BTK; test: PROTAC activity at BTK/CRBN protein protein interaction in human JeKo-1 cell assessed as degradation of BTK incubated for 17 hrs measured by Western blot analysis; type: cell-based; summary of the method: as §1
Target sequence in this assay (Q06187 whole entry): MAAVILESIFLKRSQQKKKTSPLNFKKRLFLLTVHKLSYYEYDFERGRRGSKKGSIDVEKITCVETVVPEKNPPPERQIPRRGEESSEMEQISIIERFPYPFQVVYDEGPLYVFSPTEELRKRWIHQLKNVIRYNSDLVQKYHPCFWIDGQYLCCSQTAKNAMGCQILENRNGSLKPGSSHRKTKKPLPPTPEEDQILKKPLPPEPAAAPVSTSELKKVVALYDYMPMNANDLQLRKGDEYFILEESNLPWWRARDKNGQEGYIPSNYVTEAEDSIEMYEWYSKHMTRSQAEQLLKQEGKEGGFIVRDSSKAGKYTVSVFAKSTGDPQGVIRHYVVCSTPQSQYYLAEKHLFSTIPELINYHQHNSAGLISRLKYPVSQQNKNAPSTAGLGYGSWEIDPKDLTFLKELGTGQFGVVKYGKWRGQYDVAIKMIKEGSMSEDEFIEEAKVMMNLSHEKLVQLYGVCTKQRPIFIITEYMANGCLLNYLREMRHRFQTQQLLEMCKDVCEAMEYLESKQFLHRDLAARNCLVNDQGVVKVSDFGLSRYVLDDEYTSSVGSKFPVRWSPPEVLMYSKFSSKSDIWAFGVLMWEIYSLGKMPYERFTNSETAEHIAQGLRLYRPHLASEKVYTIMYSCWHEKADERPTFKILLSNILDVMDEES
Target sequence in this assay (Q96SW2 whole entry): as the sequence (Q96SW2 whole entry partner) above

[3] = target: T1, Protein cereblon/Tyrosine-protein kinase BTK; test: PROTAC activity at BTK/CRBN protein protein interaction in human Ramos cell assessed as degradation of BTK incubated for 17 hrs measured by Western blot analysis; type: cell-based; summary of the method: as §1
Target sequence in this assay (Q06187 whole entry): as the sequence (Q06187 whole entry) above
Target sequence in this assay (Q96SW2 whole entry): as the sequence (Q96SW2 whole entry partner) above

[4] = target: T1, Protein cereblon/Tyrosine-protein kinase BTK; test: PROTAC activity at BTK/CRBN protein protein interaction in human JeKo-1 cell assessed as degradation of BTK incubated for 17 hrs measured by Western blot analysis relative to control; type: cell-based; summary of the method: as §1
Target sequence in this assay (Q06187 2-659 limits assumed): as the sequence (Q06187 2-659 limits assumed) above
Target sequence in this assay (Q96SW2 whole entry partner): as the sequence (Q96SW2 whole entry partner) above

TMD8 = test: Cytotoxicity against human TMD8 cells incubated for 48 hrs by celltitre glo 2.0 assay; type: functional, cell-based; conditions: TMD8, 48 h
[5] = Cytotoxicity against human MINO cells incubated for 48 hrs by celltitre glo 2.0 assay; type: functional, cell-based
[6] = target: von Hippel-Lindau disease tumor suppressor/Tyrosine-protein kinase BTK (Homo sapiens) (UniProt Q06187+P40337); test: PROTAC activity at BTK/VHL protein protein interaction in human Ramos cell assessed as degradation of BTK incubated less than 3000 nM for 17 hrs measured by Western blot analysis
Chain of von Hippel-Lindau disease tumor suppressor/Tyrosine-protein kinase BTK (Homo sapiens) (P40337 whole entry partner): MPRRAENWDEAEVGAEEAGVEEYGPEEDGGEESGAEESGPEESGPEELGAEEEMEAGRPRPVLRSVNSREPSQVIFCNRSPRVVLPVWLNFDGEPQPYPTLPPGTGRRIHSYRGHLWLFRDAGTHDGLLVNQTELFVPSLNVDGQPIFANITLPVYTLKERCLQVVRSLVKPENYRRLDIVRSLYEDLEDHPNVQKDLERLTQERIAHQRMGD
Chain of von Hippel-Lindau disease tumor suppressor/Tyrosine-protein kinase BTK (Homo sapiens) (Q06187 2-659 limits assumed): as the sequence (Q06187 2-659 limits assumed) above

Emax [1]	DC50 [2]	DC50 [3]	Emax [4]	Activity [6]	Compound	IC50 (TMD8)	IC50 [5]
96.9%	3.5 nM	2 nM	98%	–	Cn1cc(-c2ccnc(N3CCn4c(cc5c4CC(C)(C)C5)C3=O)c2CO)cc(Nc2ccc(N3CCN(C(=O)CCCCCCNc4cccc5c4C(=O)N(C4CCC(=O)NC4=O)C5=O)CC3)cn2)c1=O (stereo not drawn)	–	–
–	–	–	–	–	Nc1ncnc2c1c(-c1ccc(Oc3ccccc3)cc1)nn2C1CCN(CCOCCOCC(=O)Nc2ccc3c(c2)C(=O)N(C2CCC(=O)NC2=O)C3=O)CC1 (stereo not drawn)	12 nM	100 nM
97.2%	6.8 nM	5.3 nM	97.7%	–	Cn1cc(-c2ccnc(N3CCn4c(cc5c4CC(C)(C)C5)C3=O)c2CO)cc(Nc2ccc(N3CCN(CCCCCCOCCOCC(=O)Nc4cccc5c4C(=O)N(C4CCC(=O)NC4=O)C5=O)CC3)cn2)c1=O (stereo not drawn)	–	–
–	–	–	–	inactive	Cc1ncsc1-c1ccc(CNC(=O)[C@@H]2C[C@@H](O)CN2C(=O)[C@@H](NC(=O)COCCOCCCCCCC(=O)N2CCN(c3ccc(Nc4cc(-c5ccnc(N6CCn7c(cc8c7CC(C)(C)C8)C6=O)c5CO)cn(C)c4=O)nc3)[C@@H](C)C2)C(C)(C)C)cc1	–	–
98.3%	7.2 nM	4 nM	98.8%	–	Cn1cc(-c2ccnc(N3CCn4c(cc5c4CC(C)(C)C5)C3=O)c2CO)cc(Nc2ccc(N3CCN(C(=O)CCCCCCOCCOCC(=O)Nc4cccc5c4C(=O)N(C4CCC(=O)NC4=O)C5=O)CC3)cn2)c1=O (stereo not drawn)	–	–
–	–	–	–	–	Cc1c(NC(=O)c2ccc(C(C)(C)C)cc2)cccc1-c1cn(C)c(=O)c(Nc2ccc(C(=O)N3CCN(CCCCCCNC(=O)CNc4cccc5c4C(=O)N(C4CCC(=O)NC4=O)C5=O)CC3)cc2)n1 (stereo not drawn)	5.1 nM	10.9 nM
95%	3.3 nM	3.2 nM	97%	–	C[C@H]1CN(C(=O)CCCCCCNc2cccc3c2C(=O)N(C2CCC(=O)NC2=O)C3=O)CCN1c1ccc(Nc2cc(-c3ccnc(N4CCn5c(cc6c5CC(C)(C)C6)C4=O)c3CO)cn(C)c2=O)nc1 (stereo partly drawn)	–	–
89.8%	4.6 nM	3.6 nM	89.2%	–	C[C@H]1CN(C(=O)CNc2cccc3c2CN(C2CCC(=O)NC2=O)C3=O)CCN1c1ccc(Nc2cc(-c3ccnc(N4CCn5c(cc6c5CC(C)(C)C6)C4=O)c3CO)cn(C)c2=O)nc1 (stereo partly drawn)	–	–
97.1%	–	6.6 nM	97.7%	–	C[C@H]1CN(C(=O)CCCCCCOCCOCC(=O)Nc2cccc3c2C(=O)N(C2CCC(=O)NC2=O)C3=O)CCN1c1ccc(Nc2cc(-c3ccnc(N4CCn5c(cc6c5CC(C)(C)C6)C4=O)c3CO)cn(C)c2=O)nc1 (stereo partly drawn)	–	–
